Test results as given in ChEMBL document CHEMBL1158182, “Antifungal activity of chalcones: a mechanistic study using various yeast strains” (Eur J Med Chem, 2008).
In brackets after ≈: the same amount, converted by molar mass. Activity calls are given as the source filed them. The calls are words filed in the database; no cut-off is given here.

What was measured:
Ogataea angusta [1] = test: Antifungal activity against Hansenula polymorpha CD2 with ade1 leu2 cds2 genotype by agar dilution method; format: functional
How it was run: (§1)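 H. polymorpha strains were tested by agar dilution on rich YPD agar at 37 °C. Compound stocks in 96% EtOH were mixed into the medium to give […]. Cells were suspended in water, serially diluted to 10^9, 10^7, 10^5 and 10^3 cells/ml, and applied to the agar with a metal replicator. MIC was read from growth.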

Ogataea angusta [2] = test: Antifungal activity against Hansenula polymorpha MC1 with met2 cys1 genotype by agar dilution method; format: functional; how it was run: as §1
Saccharomyces cerevisiae [3] = test: Antifungal activity against haploid Saccharomyces cerevisiae FY4 by agar dilution method; format: functional
How it was run: (§2)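 S. cerevisiae and K. lactis strains were tested by agar dilution on rich YPD agar at 30 °C. Compound stocks in 96% EtOH were added to the medium to give […]. Cells were suspended in water, serially diluted to 10^9–10^3 cells/ml, and plated with a metal replicator. MIC was read from growth.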

[4] = Stability of compound in liquid YPD media after 48 hrs by UV spectrophotometry; format: physicochemical
How it was run: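 Compound from a 96% EtOH stock was added to liquid YPD to […]. The medium was inoculated with 10^5 cells/ml of H. polymorpha WT1 and incubated at 37 °C. Samples were taken at 24 and 48 h and centrifuged, and compound in the supernatant was measured by absorbance at 308 nm. Controls had no cells. Assays were run in triplicate.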

Ogataea angusta [5] = test: Antifungal activity against Hansenula polymorpha 2a with cys1 genotype at 20 to 30 uM after 1 day by agar dilution method; format: functional, organism-based
Saccharomyces cerevisiae [6] = test: Antifungal activity against haploid Saccharomyces cerevisiae YSH1170 by agar dilution method; format: functional; how it was run: as §2
Ogataea angusta [7] = test: Antifungal activity against Hansenula polymorpha AS1 with gsh1 genotype at 20 to 30 uM after 1 day by agar dilution method; format: functional, organism-based
Saccharomyces cerevisiae [8] = test: Antifungal activity against haploid Saccharomyces cerevisiae 2180 by agar dilution method; format: functional; how it was run: as §2
Ogataea angusta [9] = test: Antifungal activity against Hansenula polymorpha CD3 with ade1 leu2 cds3 genotype by agar dilution method; format: functional; how it was run: as §1
Ogataea angusta [10] = test: Antifungal activity against Hansenula polymorpha M4 with met4 genotype by agar dilution method; format: functional; how it was run: as §1
Ogataea angusta [11] = test: Antifungal activity against Hansenula polymorpha WT1 at 20 to 30 uM after 1 day by agar dilution method; format: functional, organism-based
Saccharomyces cerevisiae [12] = test: Antifungal activity against diploid Saccharomyces cerevisiae 29a by agar dilution method; format: functional; how it was run: as §2
Ogataea angusta [13] = test: Antifungal activity against Hansenula polymorpha CRD2 with leu2 CDR2 genotype by agar dilution method; format: functional; how it was run: as §1
Saccharomyces cerevisiae [14] = test: Antifungal activity against haploid Saccharomyces cerevisiae YSH1171 by agar dilution method; format: functional; how it was run: as §2
Ogataea angusta [15] = test: Antifungal activity against Hansenula polymorpha WT1 with ade1 ura3 genotype by agar dilution method; format: functional; how it was run: as §1
Ogataea angusta [16] = test: Antifungal activity against Hansenula polymorpha AS1 with gsh1 genotype with cellular density of 10^3 cells/ml at >40 uM by agar dilution method; format: functional, organism-based
Ogataea angusta [17] = test: Antifungal activity against Hansenula polymorpha 2a with arg1 leu2 ura3 cys1 genotype by agar dilution method; format: functional; how it was run: as §1
Ogataea angusta [18] = test: Antifungal activity against Hansenula polymorpha CD1 with ade1 leu2 cds1 genotype by agar dilution method; format: functional; how it was run: as §1
Ogataea angusta [19] = test: Antifungal activity against Hansenula polymorpha AS1 with gsh1 genotype with cellular density of 10^9 cells/ml at 40 uM by agar dilution method; format: functional, organism-based
Saccharomyces cerevisiae [20] = test: Antifungal activity against diploid Saccharomyces cerevisiae 1a by agar dilution method; format: functional; how it was run: as §2
Ogataea angusta [21] = test: Antifungal activity against Hansenula polymorpha 2a with cys1 genotype with cellular density of 10^9 cells/ml at 40 uM by agar dilution method; format: functional, organism-based
Ogataea angusta [22] = test: Antifungal activity against Hansenula polymorpha D22 with arg1/arg1 ade1/ADE1 leu2/leu2 URA3/ura3 CYS1/cys1 genotype by agar dilution method; format: functional; how it was run: as §1
Saccharomyces cerevisiae [23] = test: Antifungal activity against haploid Saccharomyces cerevisiae 1169 by agar dilution method; format: functional; how it was run: as §2
Ogataea angusta [24] = test: Antifungal activity against Hansenula polymorpha 2b with arg1 ade1 leu2 genotype by agar dilution method; format: functional; how it was run: as §1
Ogataea angusta [25] = test: Antifungal activity against Hansenula polymorpha WT2 with ade1 met6 genotype by agar dilution method; format: functional; how it was run: as §1
Ogataea angusta [26] = test: Antifungal activity against Hansenula polymorpha WT1 with cellular density of 10^9 cells/ml at 40 uM by agar dilution method; format: functional, organism-based
Kluyveromyces lactis [27] = test: Antifungal activity against Kluyveromyces lactis 2-18B with MATalpha metA1 ura3 leu2 genotype by agar dilution method; format: functional; how it was run: as §2
Ogataea angusta [28] = test: Antifungal activity against Hansenula polymorpha AS2 with gsh2 genotype with cellular density of 10^9 cells/ml at 40 uM by agar dilution method; format: functional, organism-based
Ogataea angusta [29] = test: Antifungal activity against Hansenula polymorpha R3 with rgh3 genotype by agar dilution method; format: functional; how it was run: as §1
Ogataea angusta [30] = test: Antifungal activity against Hansenula polymorpha AU05 with ade3 ura3 genotype by agar dilution method; format: functional; how it was run: as §1
Ogataea angusta [31] = test: Antifungal activity against Hansenula polymorpha AS1 with arg1 gsh2delta genotype by agar dilution method; format: functional; how it was run: as §1
Saccharomyces cerevisiae [32] = test: Antifungal activity against haploid Saccharomyces cerevisiae 1S by agar dilution method; format: functional; how it was run: as §2
Saccharomyces cerevisiae [33] = test: Antifungal activity against haploid Saccharomyces cerevisiae 10560-6B by agar dilution method; format: functional; how it was run: as §2
Ogataea angusta [34] = test: Antifungal activity against Hansenula polymorpha AS2 with gsh2 genotype with cellular density of 10^3 cells/ml at >40 uM by agar dilution method; format: functional, organism-based
Ogataea angusta [35] = test: Antifungal activity against Hansenula polymorpha CTA1 with leu2 cat1 genotype by agar dilution method; format: functional
How it was run: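 MICs by agar dilution on rich YPD medium. Compounds were added from 96% EtOH stocks to give final agar concentrations of 20 to 50 (units as printed in the source). Cells were suspended in water, serially diluted to 10^9, 10^7, 10^5 and 10^3 cells/ml, and spotted onto agar with a metal replicator. Incubation was at 37 °C for H. polymorpha and 30 °C for S. cerevisiae.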

Ogataea angusta [36] = test: Antifungal activity against Hansenula polymorpha 2a with cys1 genotype with cellular density of 10^3 cells/ml at >40 uM by agar dilution method; format: functional, organism-based
Kluyveromyces lactis [37] = test: Antifungal activity against Kluyveromyces lactis 2-19B with MATalpha ura lys arg genotype by agar dilution method; format: functional; how it was run: as §2
Ogataea angusta [38] = test: Antifungal activity against Hansenula polymorpha M2 with met2 genotype by agar dilution method; format: functional; how it was run: as §1
Ogataea angusta [39] = test: Antifungal activity against Hansenula polymorpha WT1 with cellular density of 10^3 cells/ml at >40 uM by agar dilution method; format: functional, organism-based
Saccharomyces cerevisiae [40] = test: Antifungal activity against haploid Saccharomyces cerevisiae Sigma 1278b by agar dilution method; format: functional; how it was run: as §2
Ogataea angusta [41] = test: Antifungal activity against Hansenula polymorpha AS2 with gsh2 genotype at 20 to 30 uM after 1 day by agar dilution method; format: functional, organism-based
Kluyveromyces lactis [42] = test: Antifungal activity against Kluyveromyces lactis 1-6A with MATalpha uraA lys arg genotype by agar dilution method; format: functional; how it was run: as §2

SMILES: O=C(/C=C/c1ccccc1)c1ccccc1 [CHALCONE]
- MIC (Ogataea angusta [1]): 30 µg/mL (≈ 144 µM)
- MIC (Ogataea angusta [2]): 20 µg/mL (≈ 96 µM)
- MIC (Saccharomyces cerevisiae [3]): > 40 µg/mL
- Activity [4]: 7.1 µg/mL
- Activity (Ogataea angusta [5]): Active
- MIC (Saccharomyces cerevisiae [6]): > 40 µg/mL
- Activity (Ogataea angusta [7]): Active
- MIC (Saccharomyces cerevisiae [8]): > 40 µg/mL
- MIC (Ogataea angusta [9]): 30 µg/mL (≈ 144 µM)
- MIC (Ogataea angusta [10]): < 20 µg/mL
- Activity (Ogataea angusta [11]): Active
- MIC (Saccharomyces cerevisiae [12]): > 40 µg/mL
- MIC (Ogataea angusta [13]): > 40 µg/mL
- MIC (Saccharomyces cerevisiae [14]): > 40 µg/mL
- MIC (Ogataea angusta [15]): 30 µg/mL (≈ 144 µM)
- Activity (Ogataea angusta [16]): Active
- MIC (Ogataea angusta [17]): 25 µg/mL (≈ 120 µM)
- MIC (Ogataea angusta [18]): 30 µg/mL (≈ 144 µM)
- Activity (Ogataea angusta [19]): inactive
- MIC (Saccharomyces cerevisiae [20]): > 40 µg/mL
- Activity (Ogataea angusta [21]): inactive
- MIC (Ogataea angusta [22]): 30 µg/mL (≈ 144 µM)
- MIC (Saccharomyces cerevisiae [23]): > 40 µg/mL
- MIC (Ogataea angusta [24]): 30 µg/mL (≈ 144 µM)
- MIC (Ogataea angusta [25]): 30 µg/mL (≈ 144 µM)
- Activity (Ogataea angusta [26]): inactive
- MIC (Kluyveromyces lactis [27]): < 20 µg/mL
- Activity (Ogataea angusta [28]): inactive
- MIC (Ogataea angusta [29]): > 40 µg/mL
- MIC (Ogataea angusta [30]): < 20 µg/mL
- MIC (Ogataea angusta [31]): 20 µg/mL (≈ 96 µM)
- MIC (Saccharomyces cerevisiae [32]): > 40 µg/mL
- MIC (Saccharomyces cerevisiae [33]): > 40 µg/mL
- Activity (Ogataea angusta [34]): Active
- MIC (Ogataea angusta [35]): 30 µg/mL (≈ 144 µM)
- Activity (Ogataea angusta [36]): Active
- MIC (Kluyveromyces lactis [37]): 25 µg/mL (≈ 120 µM)
- MIC (Ogataea angusta [38]): 30 µg/mL (≈ 144 µM)
- Activity (Ogataea angusta [39]): Active
- MIC (Saccharomyces cerevisiae [40]): > 40 µg/mL
- Activity (Ogataea angusta [41]): Active
- MIC (Kluyveromyces lactis [42]): < 20 µg/mL
